Key:
Format in all cases: functional
Streptococcus pneumoniae [1] = test: Antimicrobial activity against drug-resistant Streptococcus pneumoniae isolate 24 after 50 passages with moxifloxacin measured after 10 antibiotic-free subculture by multi-step resistance selection technique
How it was run: (§1)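 Mutants selected by daily broth passage in subinhibitory drug in cation-adjusted Mueller-Hinton broth with 5% lysed horse blood. Stability was tested by 10 daily passages on blood agar without antibiotic, then macrodilution MIC.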

Streptococcus pneumoniae [2] = test: Antimicrobial activity against drug-resistant Streptococcus pneumoniae isolate 24 after 14 passages with Telithromycin measured after 10 antibiotic-free subculture by multi-step resistance selection technique; how it was run: as §1
Streptococcus pneumoniae [3] = test: Antimicrobial activity against drug-resistant Streptococcus pneumoniae isolate 24 after 50 passages by multi-step resistance selection technique
How it was run: (§2)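 Daily serial passage in subinhibitory drug levels in 1 ml cation-adjusted Mueller-Hinton broth with 5% lysed horse blood; fresh broth for tigecycline. Each day, 10 μl were taken from the tube one to two dilutions below the MIC whose turbidity matched the growth control, and used to set the next MIC. MIC by macrodilution.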

Streptococcus pneumoniae [4] = test: Antimicrobial activity against drug-resistant Streptococcus pneumoniae isolate 24 by NCCLS M7-A7 method
Streptococcus pneumoniae [5] = test: Antimicrobial activity against drug-resistant Streptococcus pneumoniae isolate 1635 after 14 passages with azithromycin measured after 10 antibiotic-free subculture by multi-step resistance selection technique; how it was run: as §1
Streptococcus pneumoniae [6] = test: Antimicrobial activity against drug-resistant Streptococcus pneumoniae isolate 1635 after 50 passages by multi-step resistance selection technique; how it was run: as §2
Streptococcus pneumoniae [7] = test: Antimicrobial activity against drug-resistant Streptococcus pneumoniae isolate 1635 by NCCLS M7-A7 method
Streptococcus pneumoniae [8] = test: Antimicrobial activity against drug-resistant Streptococcus pneumoniae isolate 3243 after 41 passages with clarithromycin measured after 10 antibiotic-free subculture by multi-step resistance selection technique
Streptococcus pneumoniae [9] = test: Antimicrobial activity against drug-resistant Streptococcus pneumoniae isolate 3243 after 33 passages with azithromycin measured after 10 antibiotic-free subculture by multi-step resistance selection technique; how it was run: as §1
Streptococcus pneumoniae [10] = test: Antimicrobial activity against drug-resistant Streptococcus pneumoniae isolate 3243 after 29 passages with Telithromycin measured after 10 antibiotic-free subculture by multi-step resistance selection technique; how it was run: as §1
Streptococcus pneumoniae [11] = test: Antimicrobial activity against drug-resistant Streptococcus pneumoniae isolate 3243 after 50 passages by multi-step resistance selection technique
How it was run: as §2, with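 “MIC. […]” for “MIC.”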

Streptococcus pneumoniae [12] = test: Antimicrobial activity against drug-resistant Streptococcus pneumoniae isolate 3243 by NCCLS M7-A7 method
Streptococcus pneumoniae [13] = test: Antimicrobial activity against drug-resistant Streptococcus pneumoniae isolate 3274 after 48 passages with Telithromycin measured after 10 antibiotic-free subculture by multi-step resistance selection technique; how it was run: as §1
Streptococcus pneumoniae [14] = test: Antimicrobial activity against drug-resistant Streptococcus pneumoniae isolate 3274 after 50 passages by multi-step resistance selection technique; how it was run: as §2
Streptococcus pneumoniae [15] = test: Antimicrobial activity against drug-resistant Streptococcus pneumoniae isolate 3274 by NCCLS M7-A7 method
Streptococcus pneumoniae [16] = test: Antimicrobial activity against drug-resistant Streptococcus pneumoniae isolate 2527 after 14 passages with gemifloxacin measured after 10 antibiotic-free subculture by multi-step resistance selection technique; how it was run: as §1
Streptococcus pneumoniae [17] = test: Antimicrobial activity against drug-resistant Streptococcus pneumoniae isolate 2527 after 20 passages with azithromycin measured after 10 antibiotic-free subculture by multi-step resistance selection technique; how it was run: as §1
Streptococcus pneumoniae [18] = test: Antimicrobial activity against drug-resistant Streptococcus pneumoniae isolate 2527 by NCCLS M7-A7 method
Streptococcus pneumoniae [19] = test: Antimicrobial activity against drug-resistant Streptococcus pneumoniae isolate 3665 after 50 passages by multi-step resistance selection technique
How it was run: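 Daily serial passage in broth at subinhibitory drug levels: 1 ml cation-adjusted Mueller-Hinton broth with 5% lysed horse blood; fresh broth for tigecycline. Each day 10 μl inoculum taken from the tube one to two dilutions below MIC matching growth-control turbidity, used to set next MIC. Continued until ≥8-fold MIC rise, minimum 14, maximum 50 passages; MIC read by macrodilution.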

Streptococcus pneumoniae [20] = test: Antimicrobial activity against drug-resistant Streptococcus pneumoniae isolate 3665 by NCCLS M7-A7 method
Streptococcus pneumoniae [21] = test: Antimicrobial activity against drug-resistant Streptococcus pneumoniae isolate 1077 after 49 passages with clindamycin measured after 10 antibiotic-free subculture by multi-step resistance selection technique
Streptococcus pneumoniae [22] = test: Antimicrobial activity against drug-resistant Streptococcus pneumoniae isolate 1077 after 29 passages with azithromycin measured after 10 antibiotic-free subculture by multi-step resistance selection technique; how it was run: as §1
Streptococcus pneumoniae [23] = test: Antimicrobial activity against drug-resistant Streptococcus pneumoniae isolate 1077 after 50 passages by multi-step resistance selection technique; how it was run: as §2
Streptococcus pneumoniae [24] = test: Antimicrobial activity against drug-resistant Streptococcus pneumoniae isolate 1077 by NCCLS M7-A7 method
Streptococcus pneumoniae [25] = test: Antimicrobial activity against drug-resistant Streptococcus pneumoniae isolate 1076 after 14 passages with Telithromycin measured after 10 antibiotic-free subculture by multi-step resistance selection technique; how it was run: as §1
Streptococcus pneumoniae [26] = test: Antimicrobial activity against drug-resistant Streptococcus pneumoniae isolate 1076 by NCCLS M7-A7 method
Streptococcus pneumoniae [27] = test: Antimicrobial activity against drug-resistant Streptococcus pneumoniae isolate 1076 after 50 passages by multi-step resistance selection technique
How it was run: as §2, with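 “MIC. […]” for “MIC.”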

Streptococcus pneumoniae [28] = test: Antimicrobial activity against drug-resistant Streptococcus pneumoniae isolate 3009 after 19 passages with moxifloxacin measured after 10 antibiotic-free subculture by multi-step resistance selection technique; how it was run: as §1
Streptococcus pneumoniae [29] = test: Antimicrobial activity against drug-resistant Streptococcus pneumoniae isolate 3009 after 18 passages with levofloxacin measured after 10 antibiotic-free subculture by multi-step resistance selection technique; how it was run: as §1
Streptococcus pneumoniae [30] = test: Antimicrobial activity against drug-resistant Streptococcus pneumoniae isolate 3009 by NCCLS M7-A7 method
Streptococcus pneumoniae [31] = test: Antimicrobial activity against drug-resistant Streptococcus pneumoniae isolate 3009 after 50 passages by multi-step resistance selection technique
How it was run: as §2, with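 “MIC. […]” for “MIC.”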

Streptococcus pneumoniae [32] = test: Antimicrobial activity against drug-resistant Streptococcus pneumoniae isolate 37 by NCCLS M7-A7 method
Streptococcus pneumoniae [33] = test: Antimicrobial activity against drug-resistant Streptococcus pneumoniae isolate 37 after 50 passages by multi-step resistance selection technique
How it was run: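 Daily serial passage in broth at subinhibitory drug levels: 1 ml cation-adjusted Mueller-Hinton broth with 5% lysed horse blood; fresh broth for tigecycline. Each day 10 μl inoculum taken from the tube one to two dilutions below MIC matching growth-control turbidity, used to set next MIC.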

Streptococcus pneumoniae [34] = test: Antimicrobial activity against drug-resistant Streptococcus pneumoniae isolate 37 after 14 passages with Telithromycin measured after 10 antibiotic-free subculture by multi-step resistance selection technique
Streptococcus pneumoniae [35] = test: Antimicrobial activity against drug-resistant Streptococcus pneumoniae isolate 3413 by NCCLS M7-A7 method
Streptococcus pneumoniae [36] = test: Antimicrobial activity against drug-resistant Streptococcus pneumoniae isolate 3413 after 50 passages by multi-step resistance selection technique; how it was run: as §2
Streptococcus pneumoniae [37] = test: Antimicrobial activity against drug-resistant Streptococcus pneumoniae isolate 3676 after 44 passages with clarithromycin measured after 10 antibiotic-free subculture by multi-step resistance selection technique
Streptococcus pneumoniae [38] = test: Antimicrobial activity against drug-resistant Streptococcus pneumoniae isolate 3676 by NCCLS M7-A7 method
Streptococcus pneumoniae [39] = test: Antimicrobial activity against drug-resistant Streptococcus pneumoniae isolate 3665 after 14 passages with Telithromycin measured after 10 antibiotic-free subculture by multi-step resistance selection technique

Measured: MIC

CO/N=C(\C(=O)N[C@@H]1C(=O)N2C(C(=O)O)=C(CSc3nc(=O)c(O)nn3C)CS[C@H]12)c1csc(N)n1 [CEFTRIAXONE]
0.03 µg/mL: Streptococcus pneumoniae [6] | Streptococcus pneumoniae [22] | Streptococcus pneumoniae [25] | Streptococcus pneumoniae [28] | Streptococcus pneumoniae [30] | Streptococcus pneumoniae [31] | Streptococcus pneumoniae [37] | Streptococcus pneumoniae [38]
0.125 µg/mL: Streptococcus pneumoniae [8] | Streptococcus pneumoniae [9] | Streptococcus pneumoniae [10] | Streptococcus pneumoniae [12] | Streptococcus pneumoniae [13] | Streptococcus pneumoniae [15]
0.016 µg/mL: Streptococcus pneumoniae [5] | Streptococcus pneumoniae [7] | Streptococcus pneumoniae [21] | Streptococcus pneumoniae [23] | Streptococcus pneumoniae [24] | Streptococcus pneumoniae [26] | Streptococcus pneumoniae [27] | Streptococcus pneumoniae [29]
0.06 µg/mL: Streptococcus pneumoniae [19] | Streptococcus pneumoniae [20] | Streptococcus pneumoniae [39]
1 µg/mL: Streptococcus pneumoniae [1] | Streptococcus pneumoniae [4] | Streptococcus pneumoniae [16] | Streptococcus pneumoniae [33] | Streptococcus pneumoniae [35] | Streptococcus pneumoniae [36]
2 µg/mL: Streptococcus pneumoniae [2] | Streptococcus pneumoniae [3] | Streptococcus pneumoniae [17] | Streptococcus pneumoniae [18] | Streptococcus pneumoniae [32] | Streptococcus pneumoniae [34]
0.25 µg/mL: Streptococcus pneumoniae [11] | Streptococcus pneumoniae [14]

CN(C)c1cc(NC(=O)CNC(C)(C)C)c(O)c2c1C[C@H]1C[C@H]3[C@H](N(C)C)C(O)=C(C(N)=O)C(=O)[C@@]3(O)C(O)=C1C2=O [TIGECYCLINE]
0.06 µg/mL: Streptococcus pneumoniae [9] | Streptococcus pneumoniae [28] | Streptococcus pneumoniae [29]
0.03 µg/mL: Streptococcus pneumoniae [1] | Streptococcus pneumoniae [2] | Streptococcus pneumoniae [3] | Streptococcus pneumoniae [4] | Streptococcus pneumoniae [5] | Streptococcus pneumoniae [6] | Streptococcus pneumoniae [8] | Streptococcus pneumoniae [10] | Streptococcus pneumoniae [11] | Streptococcus pneumoniae [12] | Streptococcus pneumoniae [13] | Streptococcus pneumoniae [14] | Streptococcus pneumoniae [15] | Streptococcus pneumoniae [16] | Streptococcus pneumoniae [17] | Streptococcus pneumoniae [21] | Streptococcus pneumoniae [22] | Streptococcus pneumoniae [25] | Streptococcus pneumoniae [26] | Streptococcus pneumoniae [27] | Streptococcus pneumoniae [34] | Streptococcus pneumoniae [36] | Streptococcus pneumoniae [37] | Streptococcus pneumoniae [39]
0.016 µg/mL: Streptococcus pneumoniae [7] | Streptococcus pneumoniae [18] | Streptococcus pneumoniae [19] | Streptococcus pneumoniae [20] | Streptococcus pneumoniae [23] | Streptococcus pneumoniae [24] | Streptococcus pneumoniae [31] | Streptococcus pneumoniae [32] | Streptococcus pneumoniae [33] | Streptococcus pneumoniae [35] | Streptococcus pneumoniae [38]

Reference: ChEMBL document CHEMBL1151428, “Capability of 11 antipneumococcal antibiotics to select for resistance by multistep and single-step methodologies” (2007)
